Assays:
EL4 [1] = test: Cytotoxicity against EL-4 cell line (mouse thymoma cells); format: functional, cell-based
Procedure, shortened: (§1)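 Growth-inhibition assay on cultured cells, reported as IC50. […] used primary mouse lymphocytes, either PMA/ionomycin-stimulated or in a mixed lymphocyte reaction. C2C12 are nontransformed mouse myoblasts. BAE are primary bovine aortic endothelial cells.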

P388 [2] = test: Cytotoxicity against P-388 cell line (mouse T-cell leukemia cells); format: functional, cell-based; procedure, shortened: as §1
P388 [3] = test: Cytotoxicity against P-388 cell line (mouse T-cell leukemia); format: functional, cell-based
Procedure, shortened: (§2)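 Cell proliferation inhibition measured in cultured cells; value reported as IC50.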

EL4 [4] = test: Cytotoxicity against EL-4 cell line (mouse thymoma); format: functional, cell-based; procedure, shortened: as §2
Jurkat = test: Cytotoxicity against Jurkat cell line (human T-cell leukemia cells); format: functional, cell-based; procedure, shortened: as §1
[5] = Cytotoxicity against BAE cell line (bovine aortic endothelial cells); format: functional, cell-based; conditions: Bos taurus; procedure, shortened: as §1
N1E-115 = test: Cytotoxicity against N1E-115 cell line (mouse neuroblastoma cells); format: functional, cell-based; procedure, shortened: as §1
[6] = Cytotoxicity against C2C12 cell line (mouse myoblast cells); format: functional, cell-based; procedure, shortened: as §1
EL4 [7] = test: Cytotoxicity against mouse thymoma cells (EL-4 cell lines); format: functional, cell-based; procedure, shortened: as §1
Mus musculus = organism: Mus musculus; test: Cytotoxicity against mouse mixed lymphocyte reaction; format: functional; procedure, shortened: as §1
[8] = Cytotoxicity against mouse PMA ionomycin-stimulated lymphocytes; format: functional; procedure, shortened: as §1

For CCCCCCCC(=O)N(C)[C@@H](CC(C)C)C(=O)N[C@H](C(=O)N(C)[C@H](C(=O)N1C[C@@H](O)C[C@H]1C(=O)N1C(=O)C=C[C@H]1C)C(C)C)C(C)OC(C)=O (some centres undefined), the IC50 (EL4 [1]) was 6000 nM and the IC50 (P388 [2]) was 7000 nM.

Compound CCCCCCCC(=O)N(C)[C@@H](CC(C)C)C(=O)N[C@H](C(=O)N(C)[C@H](C(=O)N1CCC[C@H]1C(=O)N1C(=O)C=C[C@@H]1C)C(C)C)C(C)OC(C)=O (some centres undefined) has an IC50 (EL4 [1]) of 6000 nM and an IC50 (P388 [2]) of 5000 nM.

For CC(=O)OC(C)[C@H](NC(=O)[C@H](CC(C)C)N(C)C(=O)CCOCCOCCOCCOCCNC(=O)CCCC[C@@H]1SC[C@@H]2NC(=O)N[C@@H]21)C(=O)N(C)[C@H](C(=O)N1C[C@@H](O)C[C@H]1C(=O)N1C(=O)C=C[C@@H]1C)C(C)C (some centres undefined), the IC50 (P388 [3]) was 10000 nM and the IC50 (EL4 [4]) was 10000 nM.

In the case of CCCCCCCC(=O)N(C)[C@@H](CC(C)C)C(=O)N[C@H](C(=O)N(C)[C@H](C(=O)N1C[C@@H](O)C[C@H]1C(=O)N1C(=O)C=C[C@@H]1C)C(C)C)C(C)OC(C)=O (some centres undefined), the IC50 (Jurkat) is reported as 39.4 nM, the IC50 [5] is reported as 36.7 nM and the IC50 (N1E-115) is reported as 35.9 nM. For the same compound, the IC50 [6] was 43.4 nM, the IC50 (P388 [2]) was 66.7 nM and the IC50 (EL4 [7]) was 45.6 nM. It also gave an IC50 (Mus musculus) of 32.8 nM and an IC50 [8] of 30.3 nM.

Source: ChEMBL document CHEMBL1140356, “Developing microcolin A analogs as biological probes” (Bioorg Med Chem Lett, 2005)
